This is a sample that favours compounds with a hit; in the whole collection about 1.4% have one here.
Fh CTSL1 inh: cathepsin L1 inhibition, PFM18AAP counter-screen; recombinant F. hepatica cathepsin L1, Z-Leu-Arg-MCA fluorescence; inhibition, % at 5.96 µM; actives 0.49% (n = 300,000);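 active = inhibition above the mean of all tested compounds plus 3 SD, set per screening campaign, cut at about 17% in these data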
ATG4B inhibitor: ATG4B (human) cysteine protease inhibition; ATG4B cleavage of LC3-PLA2, NBD-HPC fluorescence, 1 h; Q9Y4P1; inhibition, % at 8.33 µM; actives 0.51% (n = 340,000); in the data active = inhibition above about 40%
Diaph inh CS: inhibits diaphorase or chemically oxidizes, flagging diaphorase assay artifacts; actives 0.69% (n = 190,000); diaphorase resazurin-to-resorufin fluorescence, NADH, 16 min; bacterial (C. kluyveri) enzyme, not human; inhibition, % at 20 µM;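 active = primary screen inhibition at 20 µM above a set limit, cut at about 50% in these data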
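System: Bacterial diaphorase enzyme (C. kluyveri) | Incubation: 16-min room-temperature incubation before reading | Benchmarks: No-NADH positive control and DMSO neutral control | Measured by: Resorufin fluorescence 544/590 nm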
HKDC1 inh: HKDC1 (human) hexokinase inhibition; Q2TB90; recombinant HKDC1, G6PDH/diaphorase resazurin coupled fluorescence; inhibition, % at 20 µM; actives 0.16% (n = 340,000);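 active = inhibition above about 35% when tested at 20 µM, limit read from the data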
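Test system: recombinant HKDC1 (HK5) hexokinase enzyme, produced in-house / Doses: 20 µM test compound, 1% DMSO / Timing: 90 min, room temperature / Detection: G6PDH/diaphorase-coupled fluorescence, 1 mM NADP, 100 µM resazurin, 525/613 nm / Control set: DMSO wells with and without enzyme mix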
Diaph act CS: counter-screen for diaphorase-based assays: diaphorase activators and chemical reducers. activation factor at 20 µM. AID 1229. Diaphorase/resazurin coupled assay, resorufin fluorescence, 16 min; hits give high values; 1 = vehicle wells, 0 = NADH-free wells. actives 0.005% (n = 190,000);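 active = diaphorase activity raised at least twofold by the compound at 20 µM; inactive = activation factor below 2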
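System – purified diaphorase enzyme from Clostridium kluyveri · Input – enzyme 0.07 U/mL final · Also added – final NADH 0.114 mM, resazurin 0.1 mM · Measured by – fluorescence of resorufin, 544 nm excitation, 590 nm emission · Timing – 16 min enzyme reaction, ambient temperature · Measure – resorufin increase flagging diaphorase activators or reducers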
ATG4B confirm: ATG4B (human) inhibition, single-dose confirmed; shares compounds with ATG4B inhibitor; ATG4B protease fluorescent substrate cleavage assay; inhibition, % at 8.33 µM; actives 92% (n = 320); in the data active = inhibition above about 39%
PLA2 counter: counter-screen for ATG4B inhibitors: human phospholipase A2; shares compounds with ATG4B inhibitor; purified PLA2, NBD-C6-HPC fluorescence, 45 min; inhibition, % at 8.33 µM; actives 66% (n = 1,600); in the data active = inhibition above about 50%
Target sequence (P04054 whole entry, looked up): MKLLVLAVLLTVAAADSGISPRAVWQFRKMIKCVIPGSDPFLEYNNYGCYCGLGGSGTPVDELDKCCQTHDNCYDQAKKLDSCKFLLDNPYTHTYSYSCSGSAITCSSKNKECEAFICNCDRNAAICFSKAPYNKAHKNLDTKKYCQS
A number is an active result; 0 = inactive; - = not tested or not shown.

SMILES	Fh CTSL1 inh	ATG4B inhibitor	Diaph inh CS	HKDC1 inh	Diaph act CS	PLA2 counter	others
COc1ccc2c(c1)-c1nc(/N=C/c3cccc(OC)c3O)sc1CC2	0	0	0	0	0	-
Cc1cc(Nc2ccc(Cl)cc2)n(-c2cccc(Cl)c2)n1	0	41	0	0	0	63
Oc1c(Br)cc(/C=N/n2c(-c3ccccc3)n[nH]c2=S)c(O)c1Br	-	0	-	0	-	-
CCSc1nc(=S)n(Cc2ccccc2)c(C)c1C(C)=O	0	0	0	0	0	-
CC1=CN2C(=N)/C(=C/c3ccc(Sc4ccc(C)cc4)o3)C(=O)N=C2S1	0	43	0	0	0	56
Cc1ccc(NC(=O)C2CCN(c3ncnc4c3nc3n4CCCCC3)CC2)cc1Cl	0	60	-	0	-	69
Cc1ccc(CNC(=O)c2cc3ccccc3oc2=O)cc1	0	0	-	0	-	-
Cc1cccc(N2CCN(C(=O)C3CCN(c4ncnc5c4nc4n5CCCCC4)CC3)CC2C)c1 (stereo not given)	0	47	-	0	-	0	ATG4B confirm=63
CN(CC(=O)NCC1CCCO1)S(=O)(=O)c1cc(Cl)ccc1Cl (stereo not given)	0	93	0	0	0	0
COC(=O)c1cc(=O)n(Cc2ccccc2)c(=NCc2ccccc2)s1	0	-	0	-	0	-
Cc1nn(CCCC(=O)Nc2cc(Oc3ccc(F)cc3)cc([N+](=O)[O-])c2)c(C)c1[N+](=O)[O-]	0	56	0	0	0	60
NC(=O)c1ccc(C(F)(F)F)n(Cc2cccc(Cl)c2)c1=O	0	45	0	0	0	0	ATG4B confirm=64
CC1=C(C(=O)Nc2cccc(C(=O)NCc3ccccc3C)c2)SCCO1	0	54.0	-	0	-	63.9
Cc1cc(C(=O)N2CCCC(C(=O)c3ccc(Oc4ccccc4)cc3)C2)n[nH]1 (stereo not given)	-	46.2	-	0	-	0	ATG4B confirm=61.7
Nc1ccc(C(=O)NCCCSc2ccccc2)cc1[N+](=O)[O-]	0	0	-	0	-	-
Oc1c(Br)cc(Br)cc1C=NCc1ccccc1	0	73	0	0	0	71
O=C(CSCc1cccc(Cl)c1)Nc1ccccc1-c1ccccc1	0	47	0	0	0	51
CN1C[C@H]2CON(C)[C@H]2C[C@H]1c1cccc(-c2ccccc2)c1	-	0	-	0	-	-
Cc1noc(C)c1CSc1nc2ccccc2c(=O)n1-c1ccc(F)cc1F	0	59	0	0	0	67
COc1ccccc1-n1cnc2c(c1=O)c1nc3ccccc3nc1n2-c1ccc(C)c(C)c1	-	43.5	0	0	0	0
CSc1nc(SCCO)c2sc3nc(-c4ccco4)c4c(c3c2n1)CC(C)(C)OC4	-	0	0	0	0	-
CN(CC(=O)Nc1ccccc1-c1ccccc1)Cc1ccccc1Cl	0	55	0	0	0	52
Nc1ncc(Br)cc1S(=O)(=O)Nc1cc(C(F)(F)F)cc(C(F)(F)F)c1	0	57	-	0	-	0	ATG4B confirm=56
O=C(Nc1ccc(N2CCOCC2)cc1)c1ccc2nc(-c3ccco3)c(-c3ccco3)nc2c1	0	0	0	0	0	-
Nc1c(-c2ccccc2)c(CSc2nc3ccccc3[nH]2)nn1-c1cccc(Cl)c1	0	43	0	0	0	58
SMILES	Fh CTSL1 inh	ATG4B inhibitor	Diaph inh CS	HKDC1 inh	Diaph act CS	PLA2 counter	others
CC(C)(C)c1cc(NC(=O)Nc2ccc(Cl)cc2Cl)no1	0	0	-	0	-	-
O=C(NCc1ccccc1)/C(=C/c1ccccc1)NC(=O)c1ccco1	0	0	-	0	-	-
COc1ccc(CNC(=O)CCN2C(=O)[C@@H]3Cc4ccccc4CN3C2=O)cc1	0	0	-	0	-	-
O=C(COC(=O)Cn1cc(C(F)(F)F)ccc1=O)NCc1ccccc1	-	0	-	0	-	-
CCCCN1C(=O)C2Cc3c([nH]c4ccccc34)CN2C1=S (stereo not given)	0	45	0	0	0	80
Cc1nc(N2CCC(C)CC2)c2oc3ccccc3c2n1	0	0	0	0	0	-
